Experimental data: publication PMC3999704 (Current Chemical Genomics and Translational Medicine, 2014)

Tests used:
Format in all cases: cell-based, rat
[1] = system: thyroid hormone receptor (TR); details: 24 well format, 24h, normalized to total protein values
In short: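 GH3.TRE-Luc cells were seeded at 150,000/well in DMEM:F12 with 15 mM HEPES, 10% FBS and Pen/Strep. After 24 h the medium was changed to PCM medium for another 24 h. Cells were then exposed 24 h to ligands in 0.2% DMSO. Luciferase was read from lysed cells and cell number estimated by BCA protein assay. Duplicates per dose, ≥3 experiments.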

[2] = system: thyroid hormone receptor (TR); test: qHTS GH3.TRE-Luc luciferase reporter gene assay, agonist mode; details: LOPAC library screen
In short: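 Cells were held 20 h in serum-free assay medium (DMEM:F12 with insulin, ethanolamine, selenite, apotransferrin and BSA), then detached and dispensed in 5 µl/well. After 4–5 h at 37°C, compound or DMSO was pinned in (final DMSO 0.46 or 0.92%) for 24 h. One-Glo was added, 30 min at room temperature, then luminescence read. Data were normalized to 100 nM T3 (100%) and DMSO (0%).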

GH3.TRE-Luc cells = test: Cell viability assay, intracellular ATP content; details: over the range of concentrations used within the 24 h treatment, presence of 1 nM T3

Row | SMILES | induction of the reporter gene luciferase activity [1] | other results
1 | O=S(=O)(c1ccccc1)N(CC(F)(F)F)c1ccc(C(O)(C(F)(F)F)C(F)(F)F)cc1 [T0901317] | neither the RAR-specific ligand TTNPB nor the LXR-specific ligand T0901317 activated the reporter gene | 
2 | NCCCC(=O)O [GABA] |  | response in this assay [2]: did not show any response
3 | C/C(=C\c1ccc(C(=O)O)cc1)c1ccc2c(c1)C(C)(C)CCC2(C)C [TTNPB] | neither the RAR-specific ligand TTNPB nor the LXR-specific ligand T0901317 activated the reporter gene | 
4 | N[C@@H](Cc1cc(I)c(Oc2ccc(O)c(I)c2)c(I)c1)C(=O)O [T3, triiodothyronine] | showed the expected induction profiles | 
5 | O=c1[nH]cc(F)c(=O)[nH]1 [5-fluorouracil] |  | cytotoxicity (GH3.TRE-Luc cells): without apparent cytotoxicity
